The list is not random: actives were taken first. Their share in the collection is about 2.3%.
PLC-gamma1 inh = blocks human PLC-gamma1 enzyme activity | inhibition, % at 12.2 µM | 0.84% of 370,000 active | AID 720700 | purified PLC-gamma1, fluorogenic substrate, fluorescence
ADAM17 inh = inhibitors of human ADAM17; P78536; recombinant ADAM17, EDANS/DABCYL FRET peptide cleavage; inhibition, % at 6.95 µM; 0.83% of 370,000 active;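 active means inhibition above the mean of compounds lying between control limits plus 3 SD, set per campaign, cut at about 8.5% in these data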
Target sequence (P78536 215-824 limits assumed): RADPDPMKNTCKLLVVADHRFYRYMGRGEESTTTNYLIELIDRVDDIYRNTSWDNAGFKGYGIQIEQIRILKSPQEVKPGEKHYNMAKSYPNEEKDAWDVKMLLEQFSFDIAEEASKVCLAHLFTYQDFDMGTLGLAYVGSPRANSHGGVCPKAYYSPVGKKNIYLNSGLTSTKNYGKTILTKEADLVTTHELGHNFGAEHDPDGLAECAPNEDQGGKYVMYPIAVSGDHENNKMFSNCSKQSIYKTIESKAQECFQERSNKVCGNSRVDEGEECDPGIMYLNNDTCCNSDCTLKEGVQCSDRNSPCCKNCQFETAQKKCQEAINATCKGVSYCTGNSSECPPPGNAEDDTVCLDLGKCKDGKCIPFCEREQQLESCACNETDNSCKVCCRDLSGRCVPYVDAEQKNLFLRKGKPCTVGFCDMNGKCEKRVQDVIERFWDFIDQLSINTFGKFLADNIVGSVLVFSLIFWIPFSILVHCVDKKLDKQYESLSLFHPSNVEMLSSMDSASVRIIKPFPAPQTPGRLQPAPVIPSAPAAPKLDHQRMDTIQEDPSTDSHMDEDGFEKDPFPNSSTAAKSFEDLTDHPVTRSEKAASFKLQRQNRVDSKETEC
DDE Tn6 FP inh = DD(E)-Tn6 binding inhibition, primary FP screen; Fibrin DD(E) TRITC-Tn6 fluorescence polarization displacement; 0.21% of 370,000 active; inhibition, % at 8.3 µM; P02675;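 active means inhibition above a per-campaign cutoff: mean of compounds within control limits plus 3 SD, cut at about 15% in these data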
Tn7 DDE FP = disrupts Tn7 cyclic peptide binding to fibrin D-Dimer-E complex. P02675. FP displacement of FITC-Tn7 peptide from fibrin DD(E); 0% = median of compound wells per plate. inhibition, % at 8.3 µM. 0.13% of 370,000 active. AID 720508;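 active means inhibition above the mean of compounds falling within the control limits plus 3 SD of them, cut at about 14% in these data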
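Also added: labelled Tn7 tracer, 0.1 µM; Assay system: human fibrin DD(E) protein; Amount: 2 µM fibrin DD(E); Schedule: 10 min compound pre-incubation, 3 h probe incubation at room temperature; Repeats: one replicate per compound; Read-out basis: percent inhibition; Measured by: fluorescence polarization of the labelled Tn7 tracer.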
ADAM10 inh = inhibits human ADAM10 | O14672 | recombinant ADAM10, EDANS/DABCYL FRET peptide cleavage, 3 h | inhibition, % at 7 µM | 0.62% of 370,000 active | AID 720582;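 active means inhibition above a per-campaign cutoff equal to the mean of compounds falling between control-based bounds plus 3 SD, cut at about 20% in these data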
PLCb3 inh = inhibitors of human phospholipase C beta3; Q01970; inhibition, % at 12.2 µM; Purified PLC-beta3, fluorogenic substrate, fluorescence; 0.18% of 370,000 active; in the data active means inhibition above about 11%
PLCg1 ctr = PLC-gamma1 inhibition, counter-screen for PLC-beta3 hits; inhibition, % at 12.3 µM; shares compounds with PLC-gamma1 inh; 3.1% of 3,300 active; purified PLC-gamma1, fluorogenic substrate, fluorescence; AID 743258
PLCbeta3 conf = human PLC-beta3 inhibition, confirmation. shares compounds with PLC-gamma1 inh. purified PLC-beta3, fluorogenic substrate fluorescence. inhibition, % at 12.3 µM. 1% of 3,300 active; in the data active means inhibition above about 11%
A number is an active result. Unless noted, no stated cut-off is given here; in the data, active means inhibition above about 9.5%; inactive means the rest.

For O=C(Nn1c(SCc2cccc([N+](=O)[O-])c2)nc2ccccc2c1=O)c1ccccc1 the results were PLC-gamma1 inh 11, ADAM17 inh inactive, DDE Tn6 FP inh inactive, Tn7 DDE FP inactive, ADAM10 inh inactive, PLCb3 inh inactive, PLCg1 ctr inactive and PLCbeta3 conf inactive.
Screening Oc1ccc(C[C@H]2CNC(=S)N2CCc2cc(C(F)(F)F)cc(C(F)(F)F)c2)cc1 returned PLC-gamma1 inh inactive, ADAM17 inh inactive, DDE Tn6 FP inh inactive, Tn7 DDE FP inactive, ADAM10 inh inactive and PLCb3 inh inactive.
For CCOC(=O)CNc1ncc([N+](=O)[O-])cc1C#N the results were PLC-gamma1 inh inactive, ADAM17 inh inactive, DDE Tn6 FP inh inactive, Tn7 DDE FP inactive, ADAM10 inh inactive and PLCb3 inh inactive.
`COc1ccc(S(=O)(=O)N(C)CC(=O)Nc2ccc(F)cc2)cc1` gave PLC-gamma1 inh inactive, ADAM17 inh inactive, DDE Tn6 FP inh inactive, Tn7 DDE FP inactive, ADAM10 inh inactive, PLCb3 inh 11, PLCg1 ctr inactive and PLCbeta3 conf inactive.
Screening CCOC(=O)c1ccc(NC(=O)CSc2nnc(SCc3cccc4ccccc34)s2)cc1 returned PLC-gamma1 inh 12.1, ADAM17 inh inactive, DDE Tn6 FP inh inactive, Tn7 DDE FP inactive, ADAM10 inh inactive, PLCb3 inh inactive, PLCg1 ctr inactive and PLCbeta3 conf inactive.
`COc1ccc(-c2cn[nH]c2N)cc1OC` gave PLC-gamma1 inh inactive, ADAM17 inh inactive, DDE Tn6 FP inh inactive, Tn7 DDE FP inactive, ADAM10 inh inactive and PLCb3 inh inactive.
Screening COC(=O)C1CN(Cc2cn(CCOC(C)=O)nn2)CCS(=O)(=O)N1Cc1ccc(C)cc1 (centres undefined) returned PLC-gamma1 inh inactive, ADAM17 inh inactive, DDE Tn6 FP inh inactive, Tn7 DDE FP inactive, ADAM10 inh inactive and PLCb3 inh inactive.
For CC1Cc2ccccc2N1C(=O)CSc1nc(-c2ccco2)cc(C(F)(F)F)n1 (centres undefined) the results were PLC-gamma1 inh 13, ADAM17 inh inactive, DDE Tn6 FP inh inactive, Tn7 DDE FP inactive, ADAM10 inh inactive, PLCb3 inh inactive, PLCg1 ctr inactive and PLCbeta3 conf inactive.
CCN1C(=O)C(CC(=O)Nc2ccc(OC)cc2)N(Cc2ccc(OC)c(OC)c2)C1=S (centres undefined) was read as PLC-gamma1 inh inactive, ADAM17 inh inactive, DDE Tn6 FP inh inactive, Tn7 DDE FP inactive, ADAM10 inh inactive and PLCb3 inh inactive.
`CN(c1ccccc1)S(=O)(=O)c1ccc(NC(=S)NC(=O)C2CC2)cc1` gave PLC-gamma1 inh 10, ADAM17 inh inactive, DDE Tn6 FP inh inactive, Tn7 DDE FP inactive, ADAM10 inh inactive, PLCb3 inh inactive, PLCg1 ctr inactive and PLCbeta3 conf inactive.
O=C(NCC1CCN(Cc2ccc(Cl)cc2)CC1)C1CCCN(c2ncnc3c2nc2n3CCCCC2)C1 (centres undefined) was read as PLC-gamma1 inh 11, ADAM17 inh inactive, DDE Tn6 FP inh inactive, Tn7 DDE FP inactive, ADAM10 inh inactive, PLCb3 inh inactive, PLCg1 ctr inactive and PLCbeta3 conf inactive.
`CCOc1ccc(CC2S/C(=N/c3ccccn3)NC2=O)cc1` (centres undefined) gave PLC-gamma1 inh 11.0, ADAM17 inh inactive, DDE Tn6 FP inh inactive, Tn7 DDE FP inactive, ADAM10 inh inactive, PLCb3 inh inactive, PLCg1 ctr inactive and PLCbeta3 conf inactive.
Screening Cc1cc(N2CCC[C@@H]2C)nc2ccccc12 returned PLC-gamma1 inh inactive, ADAM17 inh inactive, DDE Tn6 FP inh inactive, Tn7 DDE FP inactive, ADAM10 inh inactive and PLCb3 inh inactive.
O=C1NC[C@@H](Cc2ccc(O)cc2)N(CCc2cc(C(F)(F)F)cc(C(F)(F)F)c2)C1=O was read as PLC-gamma1 inh inactive, ADAM17 inh inactive, DDE Tn6 FP inh inactive, Tn7 DDE FP inactive, ADAM10 inh inactive, PLCb3 inh 11, PLCg1 ctr inactive and PLCbeta3 conf inactive.
For COc1ccc(/C=C/C(=O)c2cc(F)ccc2OC(=O)c2ccc(OC)c(OC)c2)cc1OC the results were PLC-gamma1 inh inactive, ADAM17 inh inactive, DDE Tn6 FP inh inactive, Tn7 DDE FP inactive, ADAM10 inh inactive and PLCb3 inh inactive.
Screening COC(=O)c1cccc(NC(=O)C(C)N2C(=O)c3ccccc3C2=O)c1 (centres undefined) returned PLC-gamma1 inh 10, ADAM17 inh inactive, DDE Tn6 FP inh inactive, Tn7 DDE FP inactive, ADAM10 inh inactive, PLCb3 inh inactive, PLCg1 ctr inactive and PLCbeta3 conf inactive.
N=C(N)SCc1cn(-c2ccccc2)nc1-c1ccc(Br)cc1 was read as PLC-gamma1 inh 9.5, ADAM17 inh inactive, DDE Tn6 FP inh inactive, Tn7 DDE FP inactive, ADAM10 inh inactive, PLCb3 inh inactive, PLCg1 ctr inactive and PLCbeta3 conf inactive.
CC(O)c1nc2ccccc2n1CC(=O)N1CCN(c2ccccc2)CC1 (centres undefined) was read as PLC-gamma1 inh 10.5, ADAM17 inh inactive, DDE Tn6 FP inh inactive, Tn7 DDE FP inactive, ADAM10 inh inactive, PLCb3 inh inactive, PLCg1 ctr inactive and PLCbeta3 conf inactive.
`COC(=O)c1ccc(S(=O)(=O)N2CCC(NC(=O)COc3ccc(F)cc3)CC2)cc1` gave PLC-gamma1 inh inactive, ADAM17 inh inactive, DDE Tn6 FP inh inactive, Tn7 DDE FP inactive, ADAM10 inh inactive and PLCb3 inh inactive.
For CCCCNS(=O)(=O)/C=C/c1cc2c(cc1CNC(=O)OC(C)(C)C)OCO2 the results were PLC-gamma1 inh inactive, ADAM17 inh inactive, DDE Tn6 FP inh inactive, Tn7 DDE FP inactive, ADAM10 inh inactive and PLCb3 inh inactive.
For O=C(N1CCOCC1)N1CCN(Cc2ccccc2)CC1 the results were PLC-gamma1 inh 10, ADAM17 inh inactive, DDE Tn6 FP inh inactive, Tn7 DDE FP inactive, ADAM10 inh inactive, PLCb3 inh inactive, PLCg1 ctr inactive and PLCbeta3 conf inactive.
Screening CN1Cc2nnn(Cc3ccccc3)c2-c2cc(N3CCCC3)ccc2S1(=O)=O returned PLC-gamma1 inh inactive, ADAM17 inh inactive, DDE Tn6 FP inh inactive, Tn7 DDE FP inactive, ADAM10 inh inactive and PLCb3 inh inactive.
Screening C=CCN1[C@@H](C)COc2cc(F)ccc2S1(=O)=O returned PLC-gamma1 inh inactive, ADAM17 inh inactive, DDE Tn6 FP inh inactive, Tn7 DDE FP inactive, ADAM10 inh inactive and PLCb3 inh inactive.
For Cc1ccc(OCCOc2ccc(Cl)cc2Cl)c(Br)n1 the results were PLC-gamma1 inh inactive, ADAM17 inh inactive, DDE Tn6 FP inh inactive, Tn7 DDE FP inactive, ADAM10 inh inactive and PLCb3 inh inactive.
Fc1ccccc1N1CCN(CC2CC3C=CC2C3)CC1 (centres undefined) was read as PLC-gamma1 inh 12, ADAM17 inh inactive, DDE Tn6 FP inh inactive, Tn7 DDE FP inactive, ADAM10 inh inactive, PLCb3 inh 11, PLCg1 ctr inactive and PLCbeta3 conf inactive.
